Data on one compound can be found in ChEMBL document CHEMBL5608187, “Discovery of pyridoquinoxaline-based new P-gp inhibitors as coadjutant against Multi Drug Resistance in cancer” (Eur J Med Chem, 2024).

The source made the active and inactive calls. The rule behind the calls is not given here.

The target in series [1] is T1, ATP-dependent translocase ABCB1 (Homo sapiens, UniProt P08183). Kind of series: Inhibition of P-gp in human HT1197 cells assessed as increase in green fluorescence intensity at 0.1 to 10 uM incubated for 15 mins followed by incubation with EFFLUX-ID Green Detection Reagent and Hoeschst-33342 dye and measured after 30 mins by fluorescence analysis. Conditions: ht1197, 0.25 h, dose 0.1-10 µM. The format is cell-based. In a few lines:
(§1)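 5000 cells/well in phenol-red-free medium plated 24 h before; compounds 0.1, 1, 10 µM for 15 min, then EFLUXX-ID Green reagent (1:200) plus Hoechst-33342 1 µg/mL, 30 min 37 °C. Widefield imaging; median green intensity from 250 cells per well normalized to untreated wells. Mean ± SD of three wells; one-tailed t-test.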

Series [2] concerns the target T1, ATP-dependent translocase ABCB1. As to the kind of experiment: Inhibition of P-gp in human A498 cells assessed as increase in green fluorescence intensity at 0.1 to 10 uM incubated for 15 mins followed by incubation with EFFLUX-ID Green Detection Reagent and Hoeschst-33342 dye and measured after 30 mins by fluorescence analysis. It is filed as cell-based. The note with it: a498, 0.25 h, dose 0.1-10 µM. In a few lines:
as §1

The next series has as its system HMC3. As to the kind of experiment: Cytotoxicity against human HMC3 cells assessed as effect on cell viability at 0.1 to 100 uM incubated for 24 to 72 hrs by MTT assay. Conditions: hmc3, 100 µM, dose lower 0.1 µM, time lower 24 hrs, dose upper 100 µM, time upper 72 hrs. It is filed as toxicity, cell-based. The essentials: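 HMC3 microglia in high-glucose DMEM/10% FBS, 37 °C 5% CO2, treated 0.1–100 µM for 24, 48 or 72 h; vehicle-treated controls. MTT 0.5 mg/mL, 4 h 37 °C, formazan dissolved in DMSO, read at 540 nm; viability as percent of control. Three independent experiments in triplicate, mean ± S.E.M., one-way ANOVA with Tukey.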
(In general: Tetrazolium dyes change colour on reduction, which living cells bring about.)

The next series relates to SK-N-SH. As to the kind of experiment: Coadjutant activity against multidrug resistance in human SK-N-SH cells assessed as potentiation of etoposide-induced cell growth inhibition at 4 uM incubated for 72 hrs in presence of 0.04 to 40 uM etoposide by SiR-DNA/CellTox Green Dye based fluorescence analysis. It is filed as functional. The essentials:
(§2)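 Growth by live-cell imaging: 500 cells/well plated with SiR-DNA and CellTox Green dye; serial dilutions in phenol-red-free complete medium added next day. Imaged at addition and at 72 h. Live cells = SiR-DNA nuclei minus CellTox-positive dead cells; percentage growth calculated. Three technical replicates; two-tailed t-test. Inhibitor paired with anticancer drug at fixed or scaled levels.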

Series [3] relates to SK-HEP1. As to the kind of experiment: Coadjutant activity against multidrug resistance in human SK-HEP1 cells assessed as potentiation of vincristine-induced cell growth inhibition at 4 uM incubated for 72 hrs in presence of 0.02 to 20 uM vincristine by SiR-DNA/CellTox Green Dye based fluorescence analysis. The format is functional. In a few lines:
as §2

In series [4] the test system is HT-29. As to the kind of experiment: Cytotoxicity against human HT-29 cells assessed as inhibition of cell growth at 4 uM incubated for 72 hrs by SiR-DNA/CellTox Green Dye based fluorescence analysis. The note with it: ht-29, 72 h. It is filed as toxicity. The essentials:
(§3)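 Single-agent control at 4 µM, no anticancer drug. 500 cells/well with SiR-DNA and CellTox Green; imaged at addition and 72 h. Live count = total nuclei minus dead cells, expressed as percent growth. Three technical replicates.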

Series [5] relates to A498. As to the kind of experiment: Coadjutant activity against multidrug resistance in human A498 cells assessed as potentiation of etoposide-induced cell growth inhibition at 4 uM incubated for 72 hrs in presence of 0.04 to 40 uM etoposide by SiR-DNA/CellTox Green Dye based fluorescence analysis. The format is functional. The essentials:
as §2

In series [6] the test system is SK-HEP1. Kind of series: Coadjutant activity against multidrug resistance in human SK-HEP1 cells assessed as potentiation of cisplatin-induced cell growth inhibition at 4 uM incubated for 72 hrs in presence of 0.1 to 100 uM cisplatin by SiR-DNA/CellTox Green Dye based fluorescence analysis. The format is functional. In a few lines: (§4)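 Cisplatin co-treatment, 72 h imaging growth assay (SiR-DNA nuclei minus CellTox Green dead cells, 500 cells/well, phenol-red-free medium). Combinations: inhibitor fixed with cisplatin 0.1–100 µM, or cisplatin fixed at 0.25 µM with inhibitor 0.25–4 µM. Three technical replicates, mean ± SD; two-tailed t-test.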

The subject of series [7] is HT-29. Kind of series: Coadjutant activity against multidrug resistance in human HT-29 cells assessed as potentiation of cisplatin-induced cell growth inhibition at 0.25 to 4 uM incubated for 72 hrs in presence of 0.25 uM cisplatin by SiR-DNA/CellTox Green Dye based fluorescence analysis. The format is functional. Conditions: dose 0.25-4 µM. In a few lines: as §4
The next series relates to HCT-116 (Homo sapiens). Kind of series: Coadjutant activity against multidrug resistance in human HCT-116 cells assessed as potentiation of cisplatin-induced cell growth inhibition at 0.25 to 4 uM incubated for 72 hrs in presence of 0.25 uM cisplatin by SiR-DNA/CellTox Green Dye based fluorescence analysis. Conditions: dose 0.25-4 µM.
A further series relates to HCT-116. Kind of series: Coadjutant activity against multidrug resistance in human HCT-116 cells assessed as potentiation of cisplatin-induced cell growth inhibition at 4 uM incubated for 72 hrs in presence of 0.1 to 100 uM cisplatin by SiR-DNA/CellTox Green Dye based fluorescence analysis. The format is functional. In a few lines:
as §4

The subject of another series is A704. Kind of series: Coadjutant activity against multidrug resistance in human A704 cells assessed as potentiation of vincristine-induced cell growth inhibition by measuring cell growth at 4 uM incubated for 72 hrs in presence of 0.02 to 20 uM vincristine by SiR-DNA/CellTox Green Dye based fluorescence analysis. It is filed as functional. Further details: scale not given: the % may be the effect or the level left. In a few lines:
as §2

In another series the test system is U-87 MG. Kind of series: Coadjutant activity against multidrug resistance in human U-87 MG cells assessed as potentiation of etoposide-induced cell growth inhibition at 4 uM incubated for 72 hrs in presence of 0.04 to 40 uM etoposide by SiR-DNA/CellTox Green Dye based fluorescence analysis. Conditions: U-87MG ATCC. It is filed as functional. The essentials: as §2

The test system of series [8] is A498. Kind of series: Coadjutant activity against multidrug resistance in human A498 cells assessed as potentiation of vincristine-induced cell growth inhibition by measuring cell growth at 4 uM incubated for 72 hrs in presence of 0.02 to 20 uM vincristine by SiR-DNA/CellTox Green Dye based fluorescence analysis. The format is functional. Further details: scale not given: the % may be the effect or the level left. The essentials: as §2

In the next series the test system is MeWo. Kind of series: Cytotoxicity against human MeWo cells assessed as inhibition of cell growth at 4 uM incubated for 72 hrs by SiR-DNA/CellTox Green Dye based fluorescence analysis. It is filed as toxicity. In a few lines: as §3
The subject of series [9] is SK-HEP1. As to the kind of experiment: Cytotoxicity against human SK-HEP1 cells assessed as inhibition of cell growth at 4 uM incubated for 72 hrs by SiR-DNA/CellTox Green Dye based fluorescence analysis. The note with it: sk-hep1, 72 h. The format is toxicity. The essentials:
as §3

Series [10] addresses Voltage-dependent L-type calcium channel subunit alpha-1C (Rattus norvegicus, UniProt P22002). Kind of series: Inhibition of Cav1.2 in Wistar rat tail artery smooth muscle cells assessed as inhibition of Ba2+ current at 0.3 to 10 uM at holding potential of -50 mV by whole cell patch clamp analysis. The note with it: dose 0.3-10 µM. It is filed as toxicity, tissue-based. The essentials:
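Freshly dissociated rat tail main artery myocytes (collagenase XI, 37 °C). Whole-cell patch clamp, 20–22 °C; Cs-based internal, external with 30 mM TEA and 5 mM Ba2+. IBa1.2 evoked by 250-ms steps to 10 mV from −50 mV at 0.067 Hz; compound added cumulatively 0.3–10 µM; leak subtracted using 10 µM nifedipine. Amplitude as percent of control, n = 5.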

T1 sequence (P08183 whole entry): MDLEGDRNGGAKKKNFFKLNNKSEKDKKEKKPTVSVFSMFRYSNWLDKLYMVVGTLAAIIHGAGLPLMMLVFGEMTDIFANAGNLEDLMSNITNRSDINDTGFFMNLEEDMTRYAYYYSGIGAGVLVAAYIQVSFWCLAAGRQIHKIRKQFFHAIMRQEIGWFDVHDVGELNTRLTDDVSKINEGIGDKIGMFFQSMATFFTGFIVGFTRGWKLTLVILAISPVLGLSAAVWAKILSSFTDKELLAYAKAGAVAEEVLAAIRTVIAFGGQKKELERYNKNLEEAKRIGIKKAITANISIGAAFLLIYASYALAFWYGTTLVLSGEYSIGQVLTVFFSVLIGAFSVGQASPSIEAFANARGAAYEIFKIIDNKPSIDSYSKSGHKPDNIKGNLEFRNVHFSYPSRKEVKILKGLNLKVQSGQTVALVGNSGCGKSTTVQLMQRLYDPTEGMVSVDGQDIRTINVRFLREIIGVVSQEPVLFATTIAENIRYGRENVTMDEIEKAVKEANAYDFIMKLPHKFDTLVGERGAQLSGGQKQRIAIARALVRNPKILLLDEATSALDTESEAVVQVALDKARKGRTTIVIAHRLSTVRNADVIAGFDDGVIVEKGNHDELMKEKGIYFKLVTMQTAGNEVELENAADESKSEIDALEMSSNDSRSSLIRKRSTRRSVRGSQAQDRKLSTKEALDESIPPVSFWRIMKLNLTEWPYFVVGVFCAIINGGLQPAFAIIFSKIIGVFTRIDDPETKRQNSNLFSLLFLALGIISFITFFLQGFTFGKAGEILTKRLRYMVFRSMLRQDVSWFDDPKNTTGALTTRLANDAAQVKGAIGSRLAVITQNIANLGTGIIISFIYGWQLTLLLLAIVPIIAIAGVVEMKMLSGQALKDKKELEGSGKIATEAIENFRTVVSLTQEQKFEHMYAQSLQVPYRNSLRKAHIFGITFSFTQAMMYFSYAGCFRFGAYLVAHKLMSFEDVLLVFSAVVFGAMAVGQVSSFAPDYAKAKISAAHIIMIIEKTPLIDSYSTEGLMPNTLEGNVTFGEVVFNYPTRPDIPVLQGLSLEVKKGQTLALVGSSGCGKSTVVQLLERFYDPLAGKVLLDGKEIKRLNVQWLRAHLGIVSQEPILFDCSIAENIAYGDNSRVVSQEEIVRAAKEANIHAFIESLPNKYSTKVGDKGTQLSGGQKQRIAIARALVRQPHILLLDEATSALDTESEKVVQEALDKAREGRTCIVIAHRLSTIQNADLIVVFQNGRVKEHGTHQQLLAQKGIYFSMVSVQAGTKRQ
Voltage-dependent L-type calcium channel subunit alpha-1C, sequence (P22002 whole entry): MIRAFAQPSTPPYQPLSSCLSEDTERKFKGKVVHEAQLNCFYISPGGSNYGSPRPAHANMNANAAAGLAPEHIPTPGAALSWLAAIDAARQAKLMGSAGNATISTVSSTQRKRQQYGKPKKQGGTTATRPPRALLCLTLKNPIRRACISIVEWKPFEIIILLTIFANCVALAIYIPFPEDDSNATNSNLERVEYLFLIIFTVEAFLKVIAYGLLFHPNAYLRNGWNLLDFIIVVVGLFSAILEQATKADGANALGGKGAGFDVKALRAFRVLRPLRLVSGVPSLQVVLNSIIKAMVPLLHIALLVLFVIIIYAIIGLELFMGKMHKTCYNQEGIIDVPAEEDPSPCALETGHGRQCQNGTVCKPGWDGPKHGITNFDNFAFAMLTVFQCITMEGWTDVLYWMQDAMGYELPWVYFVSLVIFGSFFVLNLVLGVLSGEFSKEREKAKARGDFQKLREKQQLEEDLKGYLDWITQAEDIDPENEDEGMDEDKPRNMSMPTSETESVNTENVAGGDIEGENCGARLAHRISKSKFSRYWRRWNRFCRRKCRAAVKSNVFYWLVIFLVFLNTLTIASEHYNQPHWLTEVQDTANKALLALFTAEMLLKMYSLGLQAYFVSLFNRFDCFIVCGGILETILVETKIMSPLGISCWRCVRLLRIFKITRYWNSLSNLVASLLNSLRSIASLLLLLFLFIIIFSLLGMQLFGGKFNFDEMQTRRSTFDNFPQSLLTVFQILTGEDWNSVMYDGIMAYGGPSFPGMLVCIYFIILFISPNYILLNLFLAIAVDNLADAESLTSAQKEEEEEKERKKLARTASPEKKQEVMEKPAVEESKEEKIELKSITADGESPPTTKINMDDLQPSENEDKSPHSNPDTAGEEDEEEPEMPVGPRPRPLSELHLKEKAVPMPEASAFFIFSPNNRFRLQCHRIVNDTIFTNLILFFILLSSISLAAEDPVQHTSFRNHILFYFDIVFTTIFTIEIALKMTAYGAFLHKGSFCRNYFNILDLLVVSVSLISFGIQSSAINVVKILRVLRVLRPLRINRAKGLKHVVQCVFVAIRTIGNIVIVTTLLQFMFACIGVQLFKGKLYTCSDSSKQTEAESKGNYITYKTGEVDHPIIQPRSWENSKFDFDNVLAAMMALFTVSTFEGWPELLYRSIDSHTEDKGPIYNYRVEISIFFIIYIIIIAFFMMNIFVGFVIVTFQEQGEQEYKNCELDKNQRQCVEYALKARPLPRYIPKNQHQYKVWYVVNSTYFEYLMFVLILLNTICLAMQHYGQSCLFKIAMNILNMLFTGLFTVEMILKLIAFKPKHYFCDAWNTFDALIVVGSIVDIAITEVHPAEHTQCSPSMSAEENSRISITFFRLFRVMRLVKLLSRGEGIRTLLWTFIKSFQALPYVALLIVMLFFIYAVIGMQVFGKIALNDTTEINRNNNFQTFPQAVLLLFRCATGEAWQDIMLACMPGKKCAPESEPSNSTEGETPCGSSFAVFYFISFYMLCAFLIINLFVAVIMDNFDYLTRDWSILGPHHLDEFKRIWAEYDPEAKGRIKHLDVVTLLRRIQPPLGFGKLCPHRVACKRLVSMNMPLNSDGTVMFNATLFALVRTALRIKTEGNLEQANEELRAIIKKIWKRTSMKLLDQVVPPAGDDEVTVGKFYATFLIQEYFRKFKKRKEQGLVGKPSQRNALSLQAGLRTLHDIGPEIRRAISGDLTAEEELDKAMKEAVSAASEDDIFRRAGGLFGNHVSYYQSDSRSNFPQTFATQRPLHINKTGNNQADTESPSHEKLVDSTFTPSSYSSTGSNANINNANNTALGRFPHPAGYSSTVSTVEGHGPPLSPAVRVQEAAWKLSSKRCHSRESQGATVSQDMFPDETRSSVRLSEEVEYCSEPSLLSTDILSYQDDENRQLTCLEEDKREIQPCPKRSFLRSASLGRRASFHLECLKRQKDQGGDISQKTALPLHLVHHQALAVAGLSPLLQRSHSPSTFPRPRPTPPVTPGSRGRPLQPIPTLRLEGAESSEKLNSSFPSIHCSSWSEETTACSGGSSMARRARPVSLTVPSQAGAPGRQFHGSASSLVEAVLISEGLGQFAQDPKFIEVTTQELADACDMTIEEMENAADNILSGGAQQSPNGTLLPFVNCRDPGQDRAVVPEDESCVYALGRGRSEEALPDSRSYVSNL

Take `O=C(Nc1ccccc1)c1ccccc1OCc1nc2cc3cccnc3cc2nc1COc1ccccc1C(=O)Nc1ccccc1`: the “inhibition (INH)” value in series [1], in series [2] and in series [10] was “Not Active” throughout. For the same compound, the Activity result is “Non-Toxic” in the series with HMC3; “Non-Toxic” in the series on HT-29 [4]; 50% with A704; 50% in the series with A498 [8]; “Non-Toxic” in the series on MeWo; “Non-Toxic” in the series on SK-HEP1 [9]. Also, the outcome in the series on SK-N-SH, in the series with SK-HEP1 [3], with A498 [5] and in the series on U-87 MG was Active. Further, the result in the series on SK-HEP1 [6], with HT-29 [7], in the series with HCT-116 (Homo sapiens) and with HCT-116 was inactive.
